Measurements published in PMC4004375 (European journal of medicinal chemistry, 2013).

Legend:
[1] = molecular target: intracellular HCV NS5B RdRp activity (Hepatitis C virus genotype 1b, UniProt P26663); assay: BHK-NS5B-FRLuc reporter: intracellular NS5B RdRp activity; assay type: cell-based; conditions: 100 μM, 42 h, percent of DMSO controls
Outline: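 BHK cells stably expressing NS5B and carrying a bicistronic (+)FLuc-(−)UTR-RLuc reporter were grown in DMEM with 10% FBS, antibiotic-antimycotic, nonessential amino acids, 1 mg/mL G418 and […] at 37 °C and 5% CO2. Cells were seeded at 1 × 10^4 cells/well and dosed 8 h later with 100 μM test compound. Cells were lysed 42 h after treatment and read by dual luciferase. Activity is the percent reduction in RLuc/FLuc versus DMSO controls.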

[2] = tested on: HCV RNA replication of genotype 2a (Huh7.5-FGR-JC1-Rluc2A); assay: HCV 2a replicon luciferase reporter assay; assay type: cell-based, Hepatitis C virus genotype 2a; conditions: Huh7.5-FGR-JC1-Rluc2A cells, 100 μM, 42 h
Huh7.5 cells = assay: Cell viability in parental Huh7.5 cells by MTS assay; assay type: cell-based; conditions: 100 μM, 42 h
Outline: (§1)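 Cytotoxicity was run in parallel with the HCV replicon assays, using parental Huh7.5 cells at 37 °C and 5% CO2. Cells were seeded at 1 × 10^4 cells/well and exposed 8 h later to test compound at 100 μM or to matching DMSO for 42 h. Viability was read by the colorimetric MTS assay.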

[3] = tested on: HCV RNA replication of genotype 1b (Huh7/Rep-Feo1b); assay: HCV 1b replicon luciferase reporter assay; assay type: cell-based, Hepatitis C virus genotype 1b; conditions: Huh7/Rep-Feo1b cells, 100 μM, 42 h
[4] = tested on: BHK-NS5B-FRLuc reporter cells; assay type: cell-based; conditions: 100 μM, 42 h, firefly luciferase versus DMSO controls
[5] = Cell viability in parental Huh7.5 cells by MTS assay; assay type: cell-based; conditions: human, parental Huh7.5 cells, Huh7.5 Cytotoxicity (%)
Outline: as §1

Sequence of intracellular HCV NS5B RdRp activity (P26663 2420-3010): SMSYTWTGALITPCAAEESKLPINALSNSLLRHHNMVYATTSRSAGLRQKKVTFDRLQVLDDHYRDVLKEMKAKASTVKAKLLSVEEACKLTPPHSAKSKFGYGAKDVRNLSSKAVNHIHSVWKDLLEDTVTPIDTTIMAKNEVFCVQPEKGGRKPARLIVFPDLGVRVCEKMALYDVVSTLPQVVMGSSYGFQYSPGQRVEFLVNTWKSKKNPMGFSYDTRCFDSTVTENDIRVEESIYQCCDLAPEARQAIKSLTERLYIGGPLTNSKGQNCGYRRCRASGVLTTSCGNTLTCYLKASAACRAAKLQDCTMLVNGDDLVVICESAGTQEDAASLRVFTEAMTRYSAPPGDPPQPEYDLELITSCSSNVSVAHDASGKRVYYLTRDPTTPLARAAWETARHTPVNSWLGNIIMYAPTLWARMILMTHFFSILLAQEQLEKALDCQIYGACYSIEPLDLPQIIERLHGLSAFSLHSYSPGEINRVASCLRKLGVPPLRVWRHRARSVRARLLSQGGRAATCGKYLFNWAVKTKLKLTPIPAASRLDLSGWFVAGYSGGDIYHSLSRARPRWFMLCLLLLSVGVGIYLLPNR

Compound	BHK-NS5B FR Luc Inhibition (%) [1]	2a Replicon reporter Inhibition (%) [2]	Huh7.5 Cytotoxicity (%) (Huh7.5 cells)	1b Replicon reporter Inhibition (%) [3]	BHK-NS5B FR Luc Cytotoxicity (%) [4] [%]	cytotoxicity at 42 h, 100 µM [5] [%]
2-[[5-(4-Fluorophenyl)-1,3,4-thiadiazol-2-yl]imino]-5-(2,6-dimethoxybenzylidene)-1,3-thiazolidin-4-one [Compound 17]	7.0 ± 1.8%	50.4 ± 5.2%	13.9 ± 1.6	51.2 ± 6.3%	–	–
2-[[5-(4-Fluorophenyl)-1,3,4-thiadiazol-2-yl]imino]-5-(4-nitrobenzylidene)-1,3-thiazolidin-4-one [Compound 16]	no inhibition and n.i	93.2 ±1.7%	63.0 ± 4.4	87.7 ± 1.4%	73.7 ± 8.6	–
Nc1nnc(-c2ccc(F)cc2)s1 [Compound 3, 2-Amino-5-(4-fluorophenyl)-1,3,4-thiadiazole]	–	–	–	–	0.0	–
Nc1nnc(-c2ccc(Cl)cc2)s1 [Compound 4, 2-Amino-5-(4-chlorophenyl)-1,3,4-thiadiazole]	did not inhibit and n.i.	–	–	–	–	–
O=C(CCl)Nc1nnc(-c2ccc(F)cc2)s1 [Compound 5, 2-Chloro-N-[5-(4-fluorophenyl)-1,3,4-thiadiazol-2-yl]acet-amide]	–	near complete inhibition	–	near complete inhibition	–	> 70
O=C(CCl)Nc1nnc(-c2ccc(Cl)cc2)s1 [Compound 6, 2-Chloro-N-[5-(4-chlorophenyl)-1,3,4-thiadiazol-2-yl]acet-amide]	–	near complete inhibition	–	near complete inhibition	–	> 70
O=C1CS/C(=N/c2nnc(-c3ccc(F)cc3)s2)N1 [Compound 7, 2-[[5-(4-Fluorophenyl)-1,3,4-thiadiazol-2-yl]imino]-1,3-thiazolidine-4-one]	–	–	–	–	0.0	–
O=C1N/C(=N\c2nnc(-c3ccc(F)cc3)s2)S/C1=C\c1c(F)cccc1Cl [Compound 12, 2-[[5-(4-Fluorophenyl)-1,3,4-thiadiazol-2-yl]imino]-5-(2-chloro-6-fluoro-benzylidene)-1,3-thiazolidin-4-one]	–	near complete inhibition	–	near complete inhibition	–	> 70
O=C1N/C(=N\c2nnc(-c3ccc(F)cc3)s2)S/C1=C\c1ccc(Cl)cc1Cl [Compound 14, 2-[[5-(4-Fluorophenyl)-1,3,4-thiadiazol-2-yl]imino]-5-(2,4-dichlorobenzylidene)-1,3-thiazolidin-4-one]	n.i	–	–	–	–	–
O=C1N/C(=N\c2nnc(-c3ccc(F)cc3)s2)S/C1=C\c1c(Cl)cccc1Cl [Compound 15, 2-[[5-(4-Fluorophenyl)-1,3,4-thiadiazol-2-yl]imino]-5-(2,6-dichlorobenzylidene)-1,3-thiazolidin-4-one]	–	near complete inhibition	–	near complete inhibition	–	> 70
O=C1N/C(=N\c2nnc(-c3ccc(Cl)cc3)s2)S/C1=C\c1ccc(F)cc1 [Compound 20, 2-[[5-(4-Chlorophenyl)-1,3,4-thiadiazol-2-yl]imino]-5-(4-fluorobenzylidene)-1,3-thiazolidin-4-one]	no inhibition and n.i	–	–	–	–	–
O=C1N/C(=N\c2nnc(-c3ccc(Cl)cc3)s2)S/C1=C\c1c(F)cccc1Cl [Compound 21, 2-[[5-(4-Chlorophenyl)-1,3,4-thiadiazol-2-yl]imino]-5-(2-chloro-6-fluoro-benzylidene)-1,3-thiazolidin-4-one]	n.i.	n.i.	–	n.i.	–	0
O=C1N/C(=N\c2nnc(-c3ccc(Cl)cc3)s2)S/C1=C\c1ccccc1Cl [Compound 22, 2-[[5-(4-Chlorophenyl)-1,3,4-thiadiazol-2-yl]imino]-5-(2-chlorobenzylidene)-1,3-thiazolidin-4-one]	n.i.	n.i.	–	n.i.	–	0
O=C1N/C(=N\c2nnc(-c3ccc(Cl)cc3)s2)S/C1=C\c1ccc(Cl)cc1Cl [Compound 23, 2-[[5-(4-Chlorophenyl)-1,3,4-thiadiazol-2-yl]imino]-5-(2,4-dichlorobenzylidene)-1,3-thiazolidin-4-one]	n.i.	n.i.	–	n.i.	–	0
O=C1N/C(=N\c2nnc(-c3ccc(Cl)cc3)s2)S/C1=C\c1c(Cl)cccc1Cl [Compound 24, 2-[[5-(4-Chlorophenyl)-1,3,4-thiadiazol-2-yl]imino]-5-(2,6-dichlorobenzylidene)-1,3-thiazolidin-4-one]	–	near complete inhibition	–	near complete inhibition	–	> 70
COc1cccc(OC)c1/C=C1\S/C(=N/c2nnc(-c3ccc(Cl)cc3)s2)NC1=O [Compound 25, 2-[[5-(4-Chlorophenyl)-1,3,4-thiadiazol-2-yl]imino]-5-(2,6-dimethoxy-benzylidene)-1,3-thiazolidin-4-one]	–	near complete inhibition	–	near complete inhibition	–	> 70
